In the library only some 1% were active in any assay of this set; here they are far more common.
bCat nuc transl = modulators of beta-catenin nuclear translocation, primary screen, imaging, HeLa cells, immunofluorescence, high-content. hit rate 0.3% among 190,000. nuclear translocation activity, % at 5 µM;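 active = nuclear translocation activity above 50% at 5 µM, with a well cell count of 50 or more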;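 note: per-cell ratio of nuclear to cytoplasmic median beta-catenin stain intensity; plate controls were DMSO negative control for no effect and GSK-3 inhibitor IX positive control for full effect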
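Test system: human HeLa cell line; Doses: 5 µM primary, 0.02–20 µM confirmation; Incubation: 24 h compound exposure, 37°C; Detection: beta-catenin immunofluorescence imaging with DAPI; Read-out: beta-catenin nuclear/cytoplasmic ratio, % activation.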
MT stabilizer = microtubule stabilizers in HeLa cells, primary screen, imaging, high-content imaging; HeLa tubulin immunostaining HCS, 24 h; share of cells brighter than vehicle mean+2SD; % tubulin-high responders, % at 10 µM; hit rate 0.83% among 200,000; AID 2205, 2009;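 active = plate Z-score above 3 for both tubulin-high and condensed-nucleus cell shares, with cell loss under 80%, at 10 µM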;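 note: anti alpha tubulin signal scored within the nucleus-defined area of each cell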
Hsp70 act = Hsp70 transcriptional activators, primary screen, cell-based, HeLa, Hsp70 promoter luciferase, luminescence, 10 µM | HeLa Hsp70 promoter luciferase reporter; scaled: vehicle 0, proteasome-inhibitor control 100% | activation, % at 10 µM | hit rate 0.04% among 200,000;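 active = activation above the mean across all tested compounds plus 3 SD, cutoff set per campaign, cut at about 5.5% in these data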;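 note: 100% = MG132 at 30 µM as the positive control and 0% = DMSO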
TLR9-MyD88 block = inhibitors of TLR9-MyD88 association in cells, primary screen, cell-based, CHO, BLA complementation, fluorescence. AID 504734, 2011. hit rate 0.21% among 340,000. Toll-like receptor 9 (Homo sapiens) + Myeloid differentiation primary response protein …. CCF4 FRET ratio. inhibition, % at 4.98 µM;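 active = inhibition above the mean over all tested compounds plus 3 SD, cut at about 21% in these data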;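 note: 0% = DMSO only wells and 100% = clavulanate BLA inhibitor control wells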
NOD2 RIPK2 PPI = NOD2-RIPK2 binding disruptors in cells, primary screen, fluorescence, CHO cells, BLA complementation | CCF4 ratio | inhibition, % at 4.98 µM | hit rate 0.38% among 360,000 | AID 624267, 2012; in the data active = inhibition above about 21%;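 note: 0% = vehicle only and 100% = reference blocker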
Target sequence (O43353 whole entry, looked up): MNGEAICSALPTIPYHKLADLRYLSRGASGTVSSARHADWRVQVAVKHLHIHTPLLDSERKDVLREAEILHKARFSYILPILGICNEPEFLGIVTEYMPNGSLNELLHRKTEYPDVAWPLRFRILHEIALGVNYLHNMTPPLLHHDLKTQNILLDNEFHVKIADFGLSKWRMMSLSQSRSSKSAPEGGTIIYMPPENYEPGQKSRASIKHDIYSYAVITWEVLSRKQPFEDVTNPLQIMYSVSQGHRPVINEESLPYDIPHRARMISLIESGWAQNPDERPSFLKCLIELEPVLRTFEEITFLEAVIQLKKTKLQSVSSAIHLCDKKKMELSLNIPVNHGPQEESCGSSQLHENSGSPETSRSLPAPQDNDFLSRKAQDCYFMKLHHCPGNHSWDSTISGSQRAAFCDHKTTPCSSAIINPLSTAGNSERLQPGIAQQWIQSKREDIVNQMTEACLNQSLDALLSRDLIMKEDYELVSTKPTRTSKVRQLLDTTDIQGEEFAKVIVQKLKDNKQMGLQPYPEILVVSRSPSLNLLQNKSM
TLR4 MyD88 comp = inhibitors of TLR4-MyD88 association in cells, primary screen, cell-based, HeLa CL3-4, BLA complementation, FRET ratio; Toll-like receptor 4 (Homo sapiens) + Myeloid differentiation primary response protein …; HeLa CL3-4 TLR4/MyD88 BLA complementation; inhibition, % at 8.4 µM; hit rate 0.18% among 200,000; AID 861, 2007; in the data active = inhibition above about 25%;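 note: 0% = vehicle and 100% = reference inhibitor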
TLR9-MyD88 cf = TLR9-MyD88 association inhibitors, retest, confirmation, cell-based, CHO, BLA complementation, fluorescence, triplicate | CCF4 FRET ratio | hit rate 51% among 680 | inhibition, % at 4.98 µM | shares compounds with TLR9-MyD88 block;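 active = mean inhibition across three repeats above about 21% taken from the earlier screen, limit read from the data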;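 note: blue over green emission ratio reports constitutive TLR9 MyD88 association via BLA complementation; 0% = DMSO vehicle wells and 100% = clavulanate BLA inhibitor wells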
BLA counter-1 = beta-lactamase reporter inhibitors in CHO cells, artefact control for TLR9-MyD88 binding inhibitor project, cell-based, fluorescence. hit rate 7% among 680. CHO-BLA cells, CCF4 FRET ratio, BLA reporter. shares compounds with TLR9-MyD88 block. inhibition, % at 4.98 µM. AID 540251, 2011;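 active = mean inhibition above a 50% cutoff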;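 note: counterscreen of TLR9-MyD88 hits on CMV-driven BLA in CHO-K1 cells; 0% = DMSO alone and 100% = clavulanate blocking BLA; higher means less blue over green ratio so more BLA blockade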
TLR9 CHO tox = CHO cell viability loss – luminescence, single concentration, cytotoxicity control for TLR9-MyD88 binding inhibitor project; shares compounds with TLR9-MyD88 block; TLR9-MyD88 CHO cells cytotoxicity; inhibition, % at 4.98 µM; hit rate 39% among 680; in the data active = inhibition above about 11%
NOD2-RIPK2 conf = NOD2-RIPK2 binding disruptors, retest, confirmation, fluorescence, CHO cells, BLA complementation, triplicate | shares compounds with NOD2 RIPK2 PPI | CCF4 FRET | inhibition, % at 4.98 µM | hit rate 70% among 1,200 | AID 624370, 2012;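 active = mean inhibition across replicates above a set limit taken from the earlier primary screen, cut at about 21% in these data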;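 note: 0% = DMSO-only wells and the high end = clavulanate BLA-blocked wells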
BLA counter-2 = hits BLA reporter in NOD2-RIPK2 inhibitor counterscreen; CHO BLA reporter, CCF4 FRET ratio; inhibition, % at 4.98 µM; shares compounds with NOD2 RIPK2 PPI; hit rate 57% among 1,200;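 active = mean inhibition above the low-control mean inhibition plus three low-control SD, cut at about 11% in these data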;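 note: 0% = DMSO only wells and 100% = clavulanate high control wells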
An asterisk follows results filed as active; x = not tested or not shown.

SMILES | bCat nuc transl | MT stabilizer | Hsp70 act | TLR9-MyD88 block | NOD2 RIPK2 PPI | TLR4 MyD88 comp | TLR9-MyD88 cf | BLA counter-1 | TLR9 CHO tox | NOD2-RIPK2 conf | BLA counter-2
O=C(CNC(=O)c1ccco1)NCc1ccc2c(c1)OCO2 | x | x | x | 3 | -4 | x | x | x | x | x | x
CC(=NNC(=O)c1cc(C)nc2ccccc12)c1ccc(N2CCOCC2)cc1 | x | x | x | 6 | 11 | x | x | x | x | x | x
COc1ccc(C(=O)c2sc3nc(C)cc(-c4cccs4)c3c2N)cc1OC | -1 | 1 | 0 | 41* | 61* | 12 | 25* | 25 | 8 | 50* | 60*
Cc1ccc(C(=O)O)cc1N1C(=O)c2cccc3c([N+](=O)[O-])ccc(c23)C1=O | x | x | x | 29* | 56* | x | 26* | 22 | -3 | 45* | 39*
CCC(OC(=O)c1ccc(S(C)(=O)=O)c([N+](=O)[O-])c1)C(=O)NC1C2CC3CC(C2)CC1C3 (stereo unspecified) | x | x | x | x | 14 | x | x | x | x | x | x
O=C(COc1ccc(S(=O)(=O)N2CCOCC2)cc1)Nc1ccc2c(c1)OCCO2 | x | 2 | 0 | 6 | -7 | 0 | x | x | x | x | x
CCN1C(=O)/C(=C2/Sc3ccccc3N2CC)S/C1=N\c1ncn[nH]1 | 0 | 1 | 0 | -10 | 1 | -15 | x | x | x | x | x
CCCCC1C(=O)N(c2ccccc2)N(c2ccc(O)cc2)C1=O (stereo unspecified) | x | x | x | 29* | 68* | x | 6 | -1 | 82* | 29* | 4
O=C1NC[C@@H](CCCCN2CCN(CCc3ccc(O)cc3)C(=O)C2=O)N(CCc2ccc(O)cc2)C1=O | x | x | x | x | 9 | x | x | x | x | x | x
Cc1ccccc1-n1c(C)cc(/C=N/Nc2ccc([N+](=O)[O-])cn2)c1C | 0 | 2 | 0 | 37* | 28* | 24 | 21* | 25 | 10* | 38* | 40*
Fc1ccc(Br)cc1C1C=C(c2ccc(Br)cc2)Nc2ncnn21 (stereo unspecified) | -11 | 49* | 0 | 21* | 43* | 1 | 7 | 10 | 3 | 1 | 2
CC(=O)Oc1cccc(N2C(=O)c3cccc4c([N+](=O)[O-])ccc(c34)C2=O)c1 | x | x | x | 42* | 45* | x | 47* | 42 | 94* | 63* | 67*
CN(C)c1nc(NCc2ccccc2)nc(SCC(=O)Nc2ccccc2)n1 | -1 | 2 | 0 | 9 | 0 | 2 | x | x | x | x | x
CCN(CC)c1ccc2cc(-c3nnc(-c4ccc(Br)cc4)o3)c(=O)oc2c1 | x | 2 | 3 | x | x | 11 | x | x | x | x | x
O=C(c1nc2n(n1)C(c1ccc(Cl)cc1)C=C(c1ccccc1)N2)N1CCOCC1 (stereo unspecified) | 0 | 3 | 0 | 42* | 48* | 22 | 12 | 12 | 1 | 27* | 21*
CCOC(=O)C1=NN(c2ccccc2)C2C(=O)N(c3ccccc3OC)C(=O)C12 (stereo unspecified) | 2 | x | x | 8 | 8 | x | x | x | x | x | x
CC(=O)c1cccc(OC(=O)c2cc(S(=O)(=O)N3CCOCC3)ccc2N2CCCC2)c1 | x | x | x | -9 | -1 | x | x | x | x | x | x
O=C(c1ccccc1)c1cc(Cl)ccc1N1C(=O)C=CC1=O | -3 | 4 | 0 | 33* | 59* | 8 | 38* | 8 | 96* | 89* | 23*
O=C(Nc1ccc(F)cc1)c1nc(S(=O)(=O)Cc2ccccc2)ncc1Cl | x | x | x | 36* | 93* | x | 48* | 36 | 99* | 90* | 43*
O=C(/C=C/c1cn(CC(O)CN2CCCCC2)c2ccccc12)c1cccs1 (stereo unspecified) | 7 | 4 | 0 | 25* | 28* | 22 | 22* | 20 | 5 | 51* | 50*
COc1ccc(C(=O)/C=C/c2ccc(N(C)C)cc2)c(OC)c1 | 1 | x | x | 36* | 59* | x | 29* | 31 | 0 | 62* | 66*
O=C(Nc1ccc(OC(F)(F)F)cc1)NC1CCC(Oc2ccc(C(=O)O)cc2)CC1 (stereo unspecified) | x | x | x | -13 | 0 | x | x | x | x | x | x
COc1ccccc1N1C(=O)C2C(C(=O)c3ccccc3)=NN(c3ccccc3)C2C1=O (stereo unspecified) | -2 | x | x | 47* | 52* | x | 26* | 25 | 2 | 59* | 64*
CCOC(=O)c1ccc2c(c1)n(CC)c(/C=C/N(C)c1ccccc1)[n+]2CC | -1 | 4 | -1 | -3 | -1 | -8 | x | x | x | x | x
C1=C(c2ccccc2)Nc2ncnn2C1c1ccccc1 (stereo unspecified) | x | x | x | 25* | 35* | x | 11 | 12 | 1 | 1 | 5
CCN(CC)CCCNC(=O)C1CCN(C(=O)c2oc3cc4sc(N(C)C)nc4cc3c2C)CC1 | x | x | x | 0 | 0 | x | x | x | x | x | x
Cc1ccc(C)c(S(=O)(=O)N2CCN(CC(=O)N3CCc4ccccc4C3)CC2)c1 | x | 2 | 0 | 36* | -10 | -6 | -2 | 3 | 0 | x | x

High-throughput results from PubChem BioAssay.
